Results published in ChEMBL document CHEMBL3259663, “3-Amido-3-aryl-piperidines: A Novel Class of Potent, Selective, and Orally Active GlyT1 Inhibitors” (ACS Med Chem Lett, 2014).
Activity calls are given as the source filed them. The calls are words filed in the database; no cut-off is given here.

Key:
[1] = Permeability of the compound by PAMPA; type: physicochemical; details: read-out: permeability
[2] = Intrinsic clearance in human liver microsomes; type: ADME; details: read-out: CLH
[3] = Fraction unbound in mouse at 7.7 mg/kg, po; type: ADME, organism-based; parameters: dose 7.7 mg/kg, route oral; details: in vivo, read-out: PPB
In short: (§1)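 Mouse PK after a 7.7 mg/kg oral dose. Brain/plasma ratio taken at 1.5 h. Values are the average of two independent experiments.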

[4] = Clearance in mouse at 1.7 mg/kg, iv; type: ADME, organism-based; parameters: dose 1.7 mg/kg, route intravenous; details: in vivo
In short: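 Mouse PK, single iv dose of 1.7 mg/kg. Values are the average of two independent experiments.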

[5] = test system: Striatum; assay: Maximal induction of extracellular glycine level in rat striatum at 10 mg/kg, po relative to basal level; type: functional
In short: (§2)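 Rat striatal microdialysis after a 10 mg/kg oral dose. Extracellular glycine measured as fold over basal levels, with sampling stopped at 3 h. Plasma and brain exposures determined at 3 h post-dose. n = 6.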

[6] = Intrinsic clearance in mouse liver microsomes; type: ADME; details: read-out: CLH
[7] = test system: Striatum; assay: Induction of extracellular glycine level in rat striatum at 10 mg/kg, po after 3 hrs relative to basal level; type: functional; in short: as §2
[8] = test system: Mus musculus; assay: Inhibition of L687414-induced hyperlocomotion in po dosed mouse assessed horizontal activity; type: functional
In short: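 Oral dosing in mice against L-687,414-induced hyperlocomotion. Horizontal activity counts recorded over 60 min, mean per group, n = 8 per group. ID₅₀ is the dose producing 50% inhibition of the hyperlocomotion.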

[9] = biological target: hERG (KCNH2) (Homo sapiens, UniProt Q12809); assay: Inhibition of human ERG channel by Patch clamp assay
hERG (KCNH2), sequence (Q12809 whole entry): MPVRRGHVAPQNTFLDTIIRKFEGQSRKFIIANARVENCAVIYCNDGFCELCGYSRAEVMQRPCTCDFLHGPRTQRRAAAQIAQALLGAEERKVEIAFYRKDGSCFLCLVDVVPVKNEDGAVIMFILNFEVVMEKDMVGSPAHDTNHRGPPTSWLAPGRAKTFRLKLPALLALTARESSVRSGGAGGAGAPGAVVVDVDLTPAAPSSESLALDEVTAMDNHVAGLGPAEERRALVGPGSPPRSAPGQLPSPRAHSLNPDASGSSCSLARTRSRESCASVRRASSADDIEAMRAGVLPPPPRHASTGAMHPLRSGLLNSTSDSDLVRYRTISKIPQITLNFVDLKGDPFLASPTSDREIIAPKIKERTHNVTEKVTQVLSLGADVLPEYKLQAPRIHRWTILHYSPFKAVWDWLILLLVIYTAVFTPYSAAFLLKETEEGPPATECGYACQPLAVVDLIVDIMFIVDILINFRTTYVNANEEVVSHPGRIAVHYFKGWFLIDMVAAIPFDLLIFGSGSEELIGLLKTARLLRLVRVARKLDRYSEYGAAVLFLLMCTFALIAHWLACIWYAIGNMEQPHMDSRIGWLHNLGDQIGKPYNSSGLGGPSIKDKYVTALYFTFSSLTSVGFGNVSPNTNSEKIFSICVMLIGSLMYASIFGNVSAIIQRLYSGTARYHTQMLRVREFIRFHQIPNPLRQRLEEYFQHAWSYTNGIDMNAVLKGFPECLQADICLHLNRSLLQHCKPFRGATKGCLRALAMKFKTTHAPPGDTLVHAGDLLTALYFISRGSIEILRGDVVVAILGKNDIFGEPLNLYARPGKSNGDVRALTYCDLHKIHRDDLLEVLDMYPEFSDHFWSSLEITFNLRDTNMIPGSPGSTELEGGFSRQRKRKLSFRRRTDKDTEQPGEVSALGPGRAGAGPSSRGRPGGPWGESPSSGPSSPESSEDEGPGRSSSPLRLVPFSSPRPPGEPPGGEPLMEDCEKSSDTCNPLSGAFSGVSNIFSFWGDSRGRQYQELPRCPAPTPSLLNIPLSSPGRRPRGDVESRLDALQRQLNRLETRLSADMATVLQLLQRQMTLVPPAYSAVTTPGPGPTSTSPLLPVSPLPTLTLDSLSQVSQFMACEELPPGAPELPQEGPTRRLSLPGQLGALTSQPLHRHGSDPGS

[10] = biological target: Cytochrome P450 2D6 (Homo sapiens, UniProt P10635); assay: Inhibition of CYP2D6 (unknown origin); type: ADME
Cytochrome P450 2D6, sequence (P10635 whole entry): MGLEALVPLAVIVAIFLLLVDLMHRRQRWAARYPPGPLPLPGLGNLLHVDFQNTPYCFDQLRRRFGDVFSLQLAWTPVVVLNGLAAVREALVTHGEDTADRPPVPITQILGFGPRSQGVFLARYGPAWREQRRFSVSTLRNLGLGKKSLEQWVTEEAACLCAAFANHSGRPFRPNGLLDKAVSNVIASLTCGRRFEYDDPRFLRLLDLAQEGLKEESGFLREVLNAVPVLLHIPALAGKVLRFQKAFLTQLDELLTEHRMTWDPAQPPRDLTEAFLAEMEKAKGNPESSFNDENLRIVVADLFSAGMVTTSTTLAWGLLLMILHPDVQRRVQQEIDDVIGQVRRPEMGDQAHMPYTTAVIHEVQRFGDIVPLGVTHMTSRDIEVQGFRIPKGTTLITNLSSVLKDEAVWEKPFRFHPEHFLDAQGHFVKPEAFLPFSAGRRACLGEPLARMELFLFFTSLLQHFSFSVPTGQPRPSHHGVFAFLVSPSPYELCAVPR

[11] = test system: Mus musculus; assay: Inhibition of L687414-induced hyperlocomotion in po dosed mouse assessed horizontal activity at 8 ng/ml plasma concentration; type: functional, organism-based
[12] = biological target: Cytochrome P450 2C9 (Homo sapiens, UniProt P11712); assay: Inhibition of CYP2C9 (unknown origin); type: ADME
Cytochrome P450 2C9, sequence (P11712 whole entry): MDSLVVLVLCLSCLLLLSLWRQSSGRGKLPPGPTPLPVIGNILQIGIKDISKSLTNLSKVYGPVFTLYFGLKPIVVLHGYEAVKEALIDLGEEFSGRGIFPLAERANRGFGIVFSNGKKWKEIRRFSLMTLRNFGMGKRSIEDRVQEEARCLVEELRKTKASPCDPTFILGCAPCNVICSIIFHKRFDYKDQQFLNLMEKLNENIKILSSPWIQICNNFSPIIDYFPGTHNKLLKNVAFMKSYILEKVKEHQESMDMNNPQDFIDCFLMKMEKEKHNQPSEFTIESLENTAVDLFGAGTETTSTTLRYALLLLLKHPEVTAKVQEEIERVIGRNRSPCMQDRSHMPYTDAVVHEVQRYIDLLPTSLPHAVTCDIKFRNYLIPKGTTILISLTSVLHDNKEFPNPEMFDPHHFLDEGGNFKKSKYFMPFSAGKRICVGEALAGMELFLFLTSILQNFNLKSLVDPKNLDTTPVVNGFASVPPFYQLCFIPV

[13] = Half life in mouse at 7.7 mg/kg, po; type: ADME, organism-based; parameters: dose 7.7 mg/kg, route oral; details: in vivo; in short: as §1
[14] = Oral bioavailability in mouse at 7.7 mg/kg; type: ADME, organism-based; details: in vivo; in short: as §1
[15] = biological target: T1, Sodium- and chloride-dependent glycine transporter 1 (Mus musculus, UniProt P28571); assay: Inhibition of mouse GlyT1
T1 sequence (P28571 whole entry): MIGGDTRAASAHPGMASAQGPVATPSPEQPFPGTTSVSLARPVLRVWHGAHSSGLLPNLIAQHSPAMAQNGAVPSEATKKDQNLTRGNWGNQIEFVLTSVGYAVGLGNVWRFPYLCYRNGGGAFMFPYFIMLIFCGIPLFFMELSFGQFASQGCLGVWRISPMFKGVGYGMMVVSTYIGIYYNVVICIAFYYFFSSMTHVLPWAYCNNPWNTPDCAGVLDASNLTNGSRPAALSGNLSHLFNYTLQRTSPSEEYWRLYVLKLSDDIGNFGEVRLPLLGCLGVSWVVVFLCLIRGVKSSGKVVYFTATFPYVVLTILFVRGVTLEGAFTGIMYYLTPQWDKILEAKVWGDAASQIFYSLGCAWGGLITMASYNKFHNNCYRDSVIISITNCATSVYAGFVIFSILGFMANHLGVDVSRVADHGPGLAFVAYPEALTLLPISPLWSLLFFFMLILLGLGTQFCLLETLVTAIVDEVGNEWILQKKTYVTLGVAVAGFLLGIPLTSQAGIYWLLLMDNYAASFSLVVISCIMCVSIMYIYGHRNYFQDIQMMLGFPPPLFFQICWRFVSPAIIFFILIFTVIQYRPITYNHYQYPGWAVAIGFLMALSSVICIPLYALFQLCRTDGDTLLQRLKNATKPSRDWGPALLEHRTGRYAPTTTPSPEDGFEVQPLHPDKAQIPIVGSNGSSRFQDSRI

- Papp [1]: 7.4 ×10⁻⁶ cm/s
- microsomal CLint [2]: 19 µL/min/mg
- fraction unbound [3]: 0.017
- clearance [4]: 54 mL/min/kg
- microsomal CLint [6]: 54 µL/min/mg
- IC50 [10]: 16 µM
- IC50 [12]: > 50 µM
- half-life [13]: 4.2 h
- bioavailability [14]: 100%
- EC50 [15]: 0.005 µM
SMILES: COc1cc(C(F)(F)F)cc(SC)c1C(=O)N[C@@]1(c2ccccc2)CCCN(C)C1
- fold change (FC) [5]: 1.7
- fold change (FC) [7]: 1.5
- inhibition [8]: Dose-dependent effect
- ED50 ([8]; read-out: ID50 (the source's name)): 1.5 mg/kg
- IC20 [9]: 5.4 µM
- inhibition [11]: Active
